Assay results taken from ChEMBL document CHEMBL3826914, “Selective photodepletion of malignant T cells in extracorporeal photopheresis with selenorhodamine photosensitizers” (Bioorg Med Chem, 2016).

Key:
[1] = Drug extrusion in SEB-stimulated human CD25 positive cells assessed as mean fluorescence intensity at 5 x 10^-8 M preincubated for 20 mins followed by growth in photosensitizer-free media for 30 mins by flow cytometric analysis relative to control; conditions: 0.5 h, 0.05 µM
[2] = system: HuT78; conditions: human, hut78, 0.5 h, 0.075 µM
[3] = Drug extrusion in SEB-stimulated human CD25 negative cells assessed as mean fluorescence intensity at 5 x 10^-8 M preincubated for 20 mins followed by growth in photosensitizer-free media for 30 mins by flow cytometric analysis relative to control; conditions: 0.5 h, 0.05 µM
[4] = system: HuT78; conditions: human, hut78, 0.5 h, 0.075 µM; remark: listed apart in the source
[5] = Drug uptake in human HUT78 cell mitochondria by MTG-based bright field microscopic analysis; assay type: ADME
How it was run: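 HUT-78 cells (5×10^5 in 0.5 mL medium) were incubated 15 min with 2×10^-7 M dye together with 5×10^-7 M MitoTracker Green. They were centrifuged and analysed by ImageStream imaging flow cytometry, with MTG excited at 488 nm (480–560 nm channel) and dye excited at 561 nm (642–745 nm channel). Colocalisation was given as the bright detail similarity score, mean ± SD over cells.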

[6] = Drug uptake in SEB-stimulated human CD25 positive cells assessed as mean fluorescence intensity at 5 x 10^-8 M preincubated for 20 mins followed by growth in photosensitizer-free media for 30 mins by flow cytometric analysis relative to control; conditions: 0.5 h, 0.05 µM
[7] = Drug uptake in SEB-stimulated human CD25 negative cells assessed as mean fluorescence intensity at 5 x 10^-8 M preincubated for 20 mins followed by growth in photosensitizer-free media for 30 mins by flow cytometric analysis relative to control; conditions: 0.5 h, 0.05 µM
[8] = Phototoxicity human CD8 positive cells co-cultured with GFP expressing human HUT78 cells assessed as cell survival at 7.5 x 10^-8 M preincubated 20 mins in photosensitizer media followed by growth in photosensitizer-free media for 30 mins measured 18 hrs after exposure to 5 J/cm2 irradiation by FACS analysis; assay type: cell-based; conditions: read-out: Survival
How it was run: (§1)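 Non-stimulated PBMCs from healthy donors (Ficoll-separated) were mixed 5:1 with GFP-transfected, sorted (>98%) HUT-78 cells. Cells took up 7.5×10^-8 M photosensitizer for 20 min, then spent 30 min in dye-free medium. They were exposed to 5 J cm^-2 light (600 nm LED) with rotation at 180 rpm. Survival was gated by FACS (GFP, CD3, CD4, CD8) 18 h later versus non-irradiated controls. Triplicate; mean ± SEM.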

[9] = Drug extrusion in SEB-stimulated human CD25 negative cells assessed as change in mean fluorescence intensity at 5 x 10^-8 M preincubated for 20 mins followed by growth in photosensitizer-free media for 30 mins by flow cytometric analysis relative to control; conditions: 0.5 h, 0.05 µM
[10] = N-octanol/water partition coefficient, logP of the compound at 23 degC after 1 hr by HPLC based shake flask method; assay type: physicochemical
How it was run: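 Shake-flask method using 1-octanol: 3–5 min of mixing, then 1 h settling. Equilibration and measurement were at 23 °C, in triplicate.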

[11] = Drug extrusion in SEB-stimulated human CD25 positive cells assessed as change in mean fluorescence intensity at 5 x 10^-8 M preincubated for 20 mins followed by growth in photosensitizer-free media for 30 mins by flow cytometric analysis relative to control; conditions: 0.5 h, 0.05 µM
[12] = system: ABCB1; experiment: Passive permeability in dog MDCK2-MDR1 cells expressing ABCB1 at 5 uM after 30 mins in presence of compound 15 by LC-MS/MS analysis; assay type: ADME, cell-based, Canis lupus familiaris, MDCK-II; conditions: MDCK-MDR1, with compound 15 (concentration not stated), read-out: permeability
How it was run: (§2)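 MDR1-transfected MDCKII cells (passage 16–42) were seeded at 50,000 cells cm^-2 on Transwell filters and used on day 6. Monolayers were rinsed in DPBS with 10^-2 M HEPES, pH 7.4, at 37 °C. They were preincubated 30 min in 4.3 mg/mL BSA/DPBSH with or without 5×10^-6 M P-gp inhibitor. 5 μM dye was added apically or basolaterally and samples taken after 1 h at 37 °C with nutation. Quantitation was by LC-MS/MS; P_passive is the mean of P_AB and P_BA under full inhibition. Mean ± SD.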

[13] = Phototoxicity human CD4 positive cells co-cultured with GFP expressing human HUT78 cells assessed as cell survival at 7.5 x 10^-8 M preincubated 20 mins in photosensitizer media followed by growth in photosensitizer-free media for 30 mins measured 18 hrs after exposure to 5 J/cm2 irradiation by FACS analysis; assay type: cell-based; conditions: read-out: Survival; how it was run: as §1
[14] = system: ABCB1; experiment: Permeability from basolateral to apical side in dog MDCK2-MDR1 cells expressing ABCB1 at 5 uM after 30 mins in presence of compound 15 by LC-MS/MS analysis; assay type: ADME, cell-based, Canis lupus familiaris, MDCK-II; conditions: MDCK-MDR1, with compound 15 (concentration not stated), read-out: permeability; how it was run: as §2
[15] = Drug extrusion in human CD3 positive cells assessed as change in mean fluorescence intensity at 5 x 10^-8 M preincubated for 20 mins followed by growth in photosensitizer-free media for 30 mins by flow cytometric analysis relative to control; assay type: cell-based; conditions: 0.5 h, 0.05 µM
[16] = Drug extrusion in human CD8 positive cells assessed as change in mean fluorescence intensity at 5 x 10^-8 M preincubated for 20 mins followed by growth in photosensitizer-free media for 30 mins by flow cytometric analysis relative to control; assay type: cell-based; conditions: 0.5 h, 0.05 µM
[17] = system: ABCB1; experiment: Permeability from apical to basolateral side in dog MDCK2-MDR1 cells expressing ABCB1 at 5 uM after 30 mins in absence of compound 15 by LC-MS/MS analysis; assay type: ADME, cell-based, Canis lupus familiaris, MDCK-II; conditions: MDCK-MDR1, read-out: permeability; how it was run: as §2
[18] = system: ABCB1; experiment: Permeability from basolateral to apical side in dog MDCK2-MDR1 cells expressing ABCB1 at 5 uM after 30 mins in absence of compound 15 by LC-MS/MS analysis; assay type: ADME, cell-based, Canis lupus familiaris, MDCK-II; conditions: MDCK-MDR1, read-out: permeability; how it was run: as §2
[19] = Drug extrusion in human CD4 positive cells assessed as change in mean fluorescence intensity at 5 x 10^-8 M preincubated for 20 mins followed by growth in photosensitizer-free media for 30 mins by flow cytometric analysis relative to control; assay type: cell-based; conditions: 0.5 h, 0.05 µM
[20] = system: HuT78; experiment: Phototoxicity in GFP expressing human HUT78 cells co-cultured with human PBMC cells assessed as cell survival at 7.5 x 10^-8 M preincubated 20 mins in photosensitizer media followed by growth in photosensitizer-free media for 30 mins measured 18 hrs after exposure to 5 J/cm2 irradiation by FACS analysis; assay type: functional; conditions: HuT78, light or radiation study, read-out: Survival; how it was run: as §1
[21] = system: HuT78; experiment: Drug uptake in GFP expressing human HUT78 cells co-cultured with non-stimulated human PBMC cells assessed as change in mean fluorescence intensity at 7.5 x 10^-8 M after 20 mins followed by growth in photosensitizer-free media for 30 mins by flow cytometric analysis relative to control; assay type: cell-based; conditions: hut78, 0.5 h, 0.075 µM
[22] = system: ABCB1; experiment: Permeability from apical to basolateral side in dog MDCK2-MDR1 cells expressing ABCB1 at 5 uM after 30 mins in presence of compound 15 by LC-MS/MS analysis; assay type: ADME, cell-based, Canis lupus familiaris, MDCK-II; conditions: MDCK-MDR1, with compound 15 (concentration not stated), read-out: permeability; how it was run: as §2
[23] = Phototoxicity human CD3 positive cells co-cultured with GFP expressing human HUT78 cells assessed as cell survival at 7.5 x 10^-8 M preincubated 20 mins in photosensitizer media followed by growth in photosensitizer-free media for 30 mins measured 18 hrs after exposure to 5 J/cm2 irradiation by FACS analysis; assay type: cell-based; conditions: read-out: Survival; how it was run: as §1

SMILES | Flu intensity [1] [a.u.] | Flu intensity [2] [a.u.] | Flu intensity [3] [a.u.] | Flu intensity [4] [a.u.] | Flu intensity [6] [a.u.] | Flu intensity [7] [a.u.] | Activity [9] [%] | logP [10] | Activity [11] [%] | Papp at 0.5 h, 5 µM [12] [×10⁻⁶ cm/s] | Papp B→A at 0.5 h, 5 µM [14] [×10⁻⁶ cm/s] | Activity [15] [%] | Activity [16] [%] | Papp A→B at 0.5 h, 5 µM [17] [×10⁻⁶ cm/s] | Papp B→A at 0.5 h, 5 µM [18] [×10⁻⁶ cm/s] | Activity [19] [%] | viability at 0.075 µM [20] [%] | Activity [21] [%] | Papp A→B at 0.5 h, 5 µM [22] [×10⁻⁶ cm/s] | viability at 18 h, 0.075 µM [23] [%] | other results
CN1CCC(C)(C)c2cc3c(-c4ccc(C(=S)N5CCCCC5)s4)c4ccc(=[N+](C)C)cc-4[se]c3cc21.[Cl-] | 32200 | 37600 | 4800 | 39300 | 45800 | 10500 | – | – | – | – | – | – | – | – | – | – | – | – | – | – | Drug uptake [5]: Active
C[N+]1=c2cc3c(cc2C(C)(C)CC1)=C(c1ccc(C(=O)N2CCCCC2)s1)c1cc2c4c(c1[Se]3)CCCN4CCC2.[Cl-] | 25000 | 20000 | 3900 | 33200 | 33800 | 9300 | 58.6 | 3.51 | 37 | 0.1 | 0.28 | 52.7 | 79.6 | 0.14 | 6.6 | 54.1 | 1.24 | 47.1 | 0.018 | 4.8 | viability at 18 h, 0.075 µM [8]: 24.5%; viability at 18 h, 0.075 µM [13]: 0.37%
C[N+]1=c2cc3c(cc2C(C)(C)CC1)=C(c1ccc(C(=S)N2CCCCC2)s1)c1cc2c4c(c1[Se]3)CCCN4CCC2.[Cl-] | 33800 | 36000 | 9500 | 42000 | 43300 | 14100 | 32.9 | 3.78 | 22 | < 0.1 | 0.032 | 36.8 | 51 | 0.044 | 0.88 | 37.7 | 0.7 | 28.2 | 0.046 | 0.4 | –
CN1CCC(C)(C)c2cc3c(cc21)[Se]c1cc2c(cc1=C3c1ccc(C(=S)N3CCCCC3)s1)C(C)(C)CC[N+]=2C.[Cl-] | 12100 | 11700 | 3700 | 13800 | 14500 | 5400 | 30.7 | 3.7 | 16.4 | < 0.1 | 0.013 | 40.1 | 57.5 | 0.15 | 0.63 | 42.8 | 5.6 | 34.6 | 0.051 | 1.5 | –
CN1CCC(C)(C)c2cc3c(-c4ccc(C(=O)N5CCCCC5)s4)c4ccc(=[N+](C)C)cc-4[se]c3cc21.[Cl-] | 3110 | 5270 | 270 | 15300 | 5390 | 900 | – | – | – | – | – | – | – | – | – | – | – | – | – | – | Drug uptake [5]: Active
CN1CCC(C)(C)c2cc3c(cc21)[Se]c1cc2c(cc1=C3c1ccc(C(=O)N3CCCCC3)s1)C(C)(C)CC[N+]=2C.[Cl-] | 7300 | 6240 | 1100 | 9130 | 10900 | 2500 | 58 | 3.42 | 33.5 | 0.2 | 0.4 | 51.3 | 76.2 | 0.18 | 6.5 | 53.3 | 2.4 | 43.1 | 0.051 | 7.2 | viability at 18 h, 0.075 µM [8]: 42.4%; viability at 18 h, 0.075 µM [13]: 1.1%
